Converted amounts (≈) assume the structure as drawn. The source made the active and inactive calls. No cut-off for these calls is given here.
Tests used:
Staphylococcus aureus [1] = experiment: Bactericidal activity against methicillin-resistant Staphylococcus aureus EMRSA-15 assessed as time required to kill bacteria by >6 log10CFU/ml at 4 times MIC by Miles Misra dilution method; assay type: functional
Summary of the method: (§1)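 Flasks of TSB inoculated at ~10^6 cfu/mL, compound added at 4 × MIC, shaken at 200 rpm and 37 °C. Samples taken at 1, 2, 4, 6 and 24 h and plated by Miles Misra dilution for CFU/mL. Bactericidal means a loss of >3 log CFU/mL. Three independent repeats, error bars SD.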

Klebsiella pneumoniae [2] = experiment: Antibacterial activity against Klebsiella pneumoniae M6 after 20 hrs in the presence of Pa-beta-N and magnesium ions by broth microdilution method; assay type: functional; conditions: M6, 20 h
Summary of the method: (§2)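 Broth microdilution in Tryptic Soy Broth, done in triplicate. Growth was read as OD600 after 20 h. MIC is the lowest drug concentration giving OD600 below 0.1.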

Enterococcus faecalis [3] = experiment: Bactericidal activity against vancomycin-resistant Enterococcus faecalis NCTC 12201 assessed as time required to kill bacteria by >6 log10CFU/ml at 4 times MIC by Miles Misra dilution method; assay type: functional; summary of the method: as §1
Staphylococcus aureus [4] = experiment: Antibacterial activity against methicillin-sensitive Staphylococcus aureus ATCC 9144 after 20 hrs by broth microdilution method; assay type: functional; conditions: ATCC 9144, 20 h; summary of the method: as §2
Pseudomonas aeruginosa [5] = experiment: Antibacterial activity against Pseudomonas aeruginosa PAO1 after 20 hrs in the presence of Pa-beta-N and magnesium ions by broth microdilution method; assay type: functional; conditions: PAO1, 20 h; summary of the method: as §2
Pseudomonas aeruginosa [6] = experiment: Antibacterial activity against Pseudomonas aeruginosa NCTC 13437 after 20 hrs by broth microdilution method; assay type: functional; conditions: NCTC 13437, 20 h; summary of the method: as §2
Acinetobacter baumannii [7] = experiment: Antibacterial activity against Acinetobacter baumannii AYE after 20 hrs in the presence of Pa-beta-N and magnesium ions by broth microdilution method; assay type: functional; summary of the method: as §2
Klebsiella pneumoniae [8] = experiment: Antibacterial activity against Klebsiella pneumoniae NCTC 13368 after 20 hrs by broth microdilution method; assay type: functional; conditions: NCTC 13368, 20 h; summary of the method: as §2
Klebsiella pneumoniae [9] = experiment: Antibacterial activity against Klebsiella pneumoniae NCTC 13368 after 20 hrs in the presence of Pa-beta-N and magnesium ions by broth microdilution method; assay type: functional; conditions: NCTC 13368, 20 h; summary of the method: as §2
Pseudomonas aeruginosa [10] = experiment: Antibacterial activity against Pseudomonas aeruginosa PAO1 after 20 hrs by broth microdilution method; assay type: functional; conditions: PAO1, 20 h; summary of the method: as §2
Acinetobacter baumannii [11] = experiment: Antibacterial activity against Acinetobacter baumannii AYE after 20 hrs in the presence of PMBN by broth microdilution method; assay type: functional; summary of the method: as §2
Enterococcus faecalis [12] = experiment: Antibacterial activity against vancomycin-resistant Enterococcus faecalis NCTC 12201 after 20 hrs by broth microdilution method; assay type: functional; conditions: NCTC 12201, 20 h
Summary of the method: (§3)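 Broth microdilution in Tryptic Soy Broth; growth read as OD600 after 20 h. MIC taken as the lowest drug concentration giving OD600 below 0.1. Run in triplicate.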

Acinetobacter baumannii [13] = experiment: Antibacterial activity against Acinetobacter baumannii ATCC 17978 after 20 hrs by broth microdilution method; assay type: functional; conditions: ATCC 17978, 20 h; summary of the method: as §2
Acinetobacter baumannii [14] = experiment: Antibacterial activity against Acinetobacter baumannii ATCC 17978 after 20 hrs in the presence of PMBN by broth microdilution method; assay type: functional; conditions: ATCC 17978, 20 h; summary of the method: as §2
Enterococcus faecalis [15] = experiment: Bactericidal activity against vancomycin-resistant Enterococcus faecalis NCTC 12201 at 4 times MIC after 24 hrs by Miles Misra dilution method; assay type: functional; summary of the method: as §1
Enterococcus faecalis [16] = experiment: Antibacterial activity against vancomycin-sensitive Enterococcus faecalis NCTC 775 after 20 hrs by broth microdilution method; assay type: functional; conditions: NCTC 775, 20 h; summary of the method: as §2
[17] = Stabilization of FAM/TAMRA-labeled AT-rich DNA duplex (unknown origin) assessed as change in melting temperature at 5 uM by FRET-based assay
Summary of the method: (§4)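 FRET melting of a FAM/TAMRA-labelled AT-rich oligonucleotide, 400 nM working solution in 50 mM potassium, 50 mM cacodylate, pH 7.4. DNA was annealed at 85 °C for 6 min, then held at 25 °C for 5 h, and mixed 1:1 with sample. Fluorescence was read every 0.5 °C from 30 to 100 °C, with a 30 s hold per step. ΔTm is measured against the blank, in triplicate.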

Pseudomonas aeruginosa [18] = experiment: Antibacterial activity against Pseudomonas aeruginosa PAO1 after 20 hrs in the presence of PMBN by broth microdilution method; assay type: functional; conditions: PAO1, 20 h; summary of the method: as §2
Pseudomonas aeruginosa [19] = experiment: Antibacterial activity against Pseudomonas aeruginosa NCTC 13437 after 20 hrs in the presence of PMBN by broth microdilution method; assay type: functional; conditions: NCTC 13437, 20 h; summary of the method: as §2
Staphylococcus aureus [20] = experiment: Antibacterial activity against methicillin-resistant Staphylococcus aureus MRSA252 after 20 hrs by broth microdilution method; assay type: functional; conditions: MRSA252, 20 h; summary of the method: as §3
Pseudomonas aeruginosa [21] = experiment: Antibacterial activity against Pseudomonas aeruginosa NCTC 13437 after 20 hrs in the presence of Pa-beta-N and magnesium ions by broth microdilution method; assay type: functional; conditions: NCTC 13437, 20 h; summary of the method: as §2
Klebsiella pneumoniae [22] = experiment: Antibacterial activity against Klebsiella pneumoniae NCTC 13368 after 20 hrs in the presence of PMBN by broth microdilution method; assay type: functional; conditions: NCTC 13368, 20 h; summary of the method: as §2
Staphylococcus aureus [23] = experiment: Antibacterial activity against methicillin-resistant Staphylococcus aureus EMRSA-15 after 20 hrs by broth microdilution method; assay type: functional; conditions: EMRSA-15, 20 h; summary of the method: as §3
Acinetobacter baumannii [24] = experiment: Antibacterial activity against Acinetobacter baumannii ATCC 17978 after 20 hrs in the presence of Pa-beta-N and magnesium ions by broth microdilution method; assay type: functional; conditions: ATCC 17978, 20 h; summary of the method: as §2
Klebsiella pneumoniae [25] = experiment: Antibacterial activity against Klebsiella pneumoniae M6 after 20 hrs by broth microdilution method; assay type: functional; conditions: M6, 20 h; summary of the method: as §2
[26] = Stabilization of FAM/TAMRA-labeled AT-rich DNA duplex (unknown origin) assessed as change in melting temperature at 1 uM by FRET-based assay; summary of the method: as §4
Acinetobacter baumannii [27] = experiment: Antibacterial activity against Acinetobacter baumannii AYE after 20 hrs by broth microdilution method; assay type: functional; summary of the method: as §2
Enterococcus faecium = experiment: Antibacterial activity against vancomycin-resistant Enterococcus faecium NCTC 12204 after 20 hrs by broth microdilution method; assay type: functional; conditions: NCTC 12204, 20 h; summary of the method: as §3
[28] = Cytotoxicity against human HeLa cells assessed as cell viability at 25 uM after 24 hrs by MTT assay; assay type: cell-based; conditions: read-out: Activity
Summary of the method: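 HeLa cells, 10000 per well, were grown at 37 °C in 5% CO2 and allowed to settle for 24 h. Compound was then added in triplicate for 24 h of continuous exposure. Viability was read by MTT colorimetry, with absorbance at 570 nm.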

Klebsiella pneumoniae [29] = experiment: Antibacterial activity against Klebsiella pneumoniae M6 after 20 hrs in the presence of PMBN by broth microdilution method; assay type: functional; conditions: M6, 20 h; summary of the method: as §2

## Cc1nc2ccc(C(=O)Nc3cccc(-c4ccc(-n5c(C)nc6cc(C(=O)NCCN(C)C)ccc65)nc4)c3)cc2[nH]1
Staphylococcus aureus [1]
  Time: 4 h
Klebsiella pneumoniae [2]
  MIC: > 32 µg/mL
Enterococcus faecalis [3]
  Time: 4 h
Staphylococcus aureus [4]
  MIC: 2 µg/mL (≈ 3.49 µM)
Pseudomonas aeruginosa [5]
  MIC: > 32 µg/mL
Pseudomonas aeruginosa [6]
  MIC: > 32 µg/mL
Acinetobacter baumannii [7]
  MIC: > 32 µg/mL
Klebsiella pneumoniae [8]
  MIC: > 32 µg/mL
Klebsiella pneumoniae [9]
  MIC: > 32 µg/mL
Pseudomonas aeruginosa [10]
  MIC: > 32 µg/mL
Acinetobacter baumannii [11]
  MIC: 32 µg/mL
Enterococcus faecalis [12]
  MIC: 1 µg/mL (≈ 1.75 µM)
Acinetobacter baumannii [13]
  MIC: > 32 µg/mL
Acinetobacter baumannii [14]
  MIC: 32 µg/mL
Enterococcus faecalis [15]
  Activity: inactive
Enterococcus faecalis [16]
  MIC: 4 µg/mL (≈ 6.98 µM)
[17]
  deltaTm: 0.9 °C
Pseudomonas aeruginosa [18]
  MIC: > 32 µg/mL
Pseudomonas aeruginosa [19]
  MIC: > 32 µg/mL
Staphylococcus aureus [20]
  MIC: 8 µg/mL (≈ 14 µM)
Pseudomonas aeruginosa [21]
  MIC: > 32 µg/mL
Klebsiella pneumoniae [22]
  MIC: > 32 µg/mL
Staphylococcus aureus [23]
  MIC: 2 µg/mL (≈ 3.49 µM)
Acinetobacter baumannii [24]
  MIC: 32 µg/mL
Klebsiella pneumoniae [25]
  MIC: > 32 µg/mL
[26]
  deltaTm: 0.2 °C
Acinetobacter baumannii [27]
  MIC: > 32 µg/mL
Enterococcus faecium
  MIC: 2 µg/mL (≈ 3.49 µM)
[28]
  viability at 24 h, 25 µM: > 98%
Klebsiella pneumoniae [29]
  MIC: 16 µg/mL
